This is a sample that favours compounds with a hit; in the whole collection about 4.6% have one here.
TAAR1 antagonist: human TAAR1 antagonists, primary screen, Fluo-8 calcium fluorescence, CHO RD-HGA16 cells. antagonist. inhibition, % at 3 µM. 360,000 tested, 1.5% active. Trace amine-associated receptor 1 (Homo sapiens), Q96RJ0. AID 624466, 2012;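 active = inhibition above a per-plate cutoff, the mean inhibition of test compounds on that plate plus 3 SD, cut at about 49% in these data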;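 also: 0% = DMSO plus EC80 beta-PEA response and 100% = DMSO alone without agonist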
Target sequence (Q96RJ0 whole entry, looked up): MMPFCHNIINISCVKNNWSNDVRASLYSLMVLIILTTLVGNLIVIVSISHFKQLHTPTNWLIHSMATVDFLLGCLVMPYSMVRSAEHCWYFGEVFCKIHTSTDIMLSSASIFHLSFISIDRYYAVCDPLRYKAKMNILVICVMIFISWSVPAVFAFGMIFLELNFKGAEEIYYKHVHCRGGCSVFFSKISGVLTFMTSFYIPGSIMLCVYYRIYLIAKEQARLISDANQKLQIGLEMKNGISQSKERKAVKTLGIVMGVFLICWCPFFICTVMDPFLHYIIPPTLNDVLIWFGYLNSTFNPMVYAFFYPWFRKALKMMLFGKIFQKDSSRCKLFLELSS
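Test system: CHO RD-HGA16 cells bearing hTAAR1 | Reagent: β-PEA, EC80 | Compound dosing: 3 µM, single point | Schedule: Dye loading 75 min at 37 °C, then 30 min room temperature | Signal: Calcium fluorescence with Fluo-8 | Evaluation: Percent inhibition of PEA-evoked calcium signal, max/basal emission ratio | Control set: DMSO-only wells and EC80 β-PEA-stimulated wells | Repeats: Singlicate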
GPR7 antagonist: GPR7 receptor antagonists, primary screen, cell-based, fluorescence, single concentration; Neuropeptides B/W receptor type 1 (Homo sapiens), P48145; GPR7-expressing cells, fluorescence antagonist assay; inhibition, % at 4.4 µM; 290,000 tested, 1.1% active; AID 1861, 2009; in the data active = inhibition above about 16%, passing the limit was not always enough;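 also: cells stimulated with the agonist NPW; 0% = agonist with vehicle and 100% = vehicle without agonist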
CHO parental Ca: ATP-evoked calcium signal inhibitors, parental CHO, primary screen, counter-screen for OX1R antagonist project, cell-based, fluorescence, Fluo-8 calcium dye; parental CHO-K1, ATP-induced calcium, Fluo-8 fluorescence; inhibition, % at 5.6 µM; AID 463079, 2010; 330,000 tested, 0.63% active;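 active = inhibition above that plate's mean sample inhibition plus 3 SD, cut at about 26% in these data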;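 also: 0% = ATP-challenged DMSO wells and 100% = DMSO wells without ATP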
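Test system: untransfected parental CHO cell line; also added: ATP stimulus; dosing: 5.6 µM, single dose; signal: calcium-sensitive Fluo-8 fluorescence; measure: percent inhibition of ATP-evoked calcium rise, normalized to controls; benchmarks: low control ATP plus DMSO, high control DMSO only; replication: one well per compound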
OX1R antag-1: OX1R (HCRTR1) antagonists, primary screen, fluorescence, CHO/OX1R cells, Fluo-8 calcium, orexin A; Orexin/Hypocretin receptor type 1 (Homo sapiens), O43613; Fluo-8 calcium fluorescence; inhibition, % at 5 µM; 330,000 tested, 0.43% active; AID 434989, 2010;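 active = inhibition above its plate's threshold, mean inhibition of all tested compounds on the plate plus 3 SD, cut at about 37% in these data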;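 also: 0% = orexin A challenge wells and 100% = SB-334867-A antagonist wells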
OX1R antag-2: antagonists of human orexin 1 receptor (OX1R); Orexin/Hypocretin receptor type 1 (Homo sapiens), O43613; OX1R-expressing cells, FRET antagonist read-out; inhibition, % at 6.6 µM; 330,000 tested, 1.8% active; in the data active = inhibition mostly above about 38%, no sharp cut-off; inactive = mostly below about 40%;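 also: 0% = agonist challenge alone and 100% = reference antagonist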
TAAR1 agonist: human TAAR1 agonists, primary screen, Fluo-8 calcium fluorescence, CHO RD-HGA16 cells; vehicle wells 0%, saturating PEA agonist 100%; 360,000 tested, 0.99% active; activation, % at 3 µM; Trace amine-associated receptor 1 (Homo sapiens), Q96RJ0;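 active = activation above the mean activation of all test compounds in the run plus 3 SD, cut at about 38% in these data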
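Test system: RD-HGA16 (CHO) cells co-expressing Gα16 and hTAAR1 | Doses: Single dose, 3 µM | Schedule: 17-24 h seeding, 75 min 37 °C dye, 30 min RT | Evaluation: % activation from peak over basal fluorescence ratio, DMSO-to-PEA scaled | Technique: Kinetic Fluo-8 calcium fluorescence | Benchmarks: Low control DMSO, high control PEA (EC100)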
OX1R HTRF confirm: OX1R (HCRTR1) antagonists, confirmation, cell-based, HTRF; OX1R-expressing cells, HTRF antagonist assay; AID 492964, 2010; shares compounds with OX1R antag-2; inhibition, % at 6.6 µM; 1,800 tested, 49% active; in the data active = inhibition above about 55%;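 also: CHO cells expressing OX1R stimulated with orexin A at about EC80; 0% = agonist challenge alone and 100% = reference antagonist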
CHO-K1 HTRF cnt: signal inhibition in parental CHO-K1 cells, counter-screen for OX1R antagonist project, cell-based, HTRF; HTRF counterscreen; 1,800 tested, 48% active; inhibition, % at 6.6 µM; shares compounds with OX1R antag-2; in the data active = inhibition above about 17%;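 also: 0% = agonist challenge with vehicle and 100% = vehicle alone without agonist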
The depositor's hits bear a star; · = not tested or not shown; + = active, no number.

SMILES | TAAR1 antagonist | GPR7 antagonist | CHO parental Ca | OX1R antag-1 | OX1R antag-2 | TAAR1 agonist | OX1R HTRF confirm | CHO-K1 HTRF cnt
Cn1c(Cn2c(=O)sc3ccccc32)nnc1SCc1cccc(F)c1 | -11 | -8 | -13 | -15 | 8 | 0 | · | ·
CCN1CCN(C(=O)c2cc3cc4cc(OC)ccc4nc3s2)CC1 | -3 | 3 | -9 | -16 | 110* | 3 | 11 | 0
Cc1ccc(C(=O)Nc2ccc3c(c2)C(=O)N(CC2CCCO2)C3=O)cc1 (configuration not stated) | -12 | -3 | -10 | 9 | 10 | 3 | · | ·
Cc1nc(S/C(C(=O)O)=C2/C(=O)Nc3ccccc32)n[nH]1 | -9 | -11 | -2 | -6 | 78* | 4 | 42 | 46*
COc1ccc(CNc2nc(SCC(=O)NCc3ccco3)nc3ccccc23)cc1 | -16 | -1 | -2 | 7 | 79* | 3 | 24 | 1
O=C(Nc1cccc2ccccc12)c1ccc(Br)o1 | 3 | 5 | · | · | · | 3 | · | ·
O=C(OCC#CCSc1nnc(-c2ccc([N+](=O)[O-])cc2)o1)c1cccs1 | 29 | -4 | -7 | -10 | 87* | 7 | 51 | 30*
CN(Cc1ccccc1C#N)S(=O)(=O)c1cccs1 | 3 | -13 | -1 | -4 | 11 | 0 | · | ·
O=C(Nc1cccc(OC(F)(F)F)c1)C1Cc2c(-c3ccc4c(c3)OCO4)ccnc2O1 (configuration not stated) | -5 | · | · | · | · | 2 | · | ·
CNC(=O)CN(C)S(=O)(=O)c1ccc(F)cc1 | -8 | -8 | -8 | -12 | 7 | 9 | · | ·
CCC[N+](CC#CCO)(CC#Cc1ccccc1)CCC | -12 | -2 | -10 | 11 | 8 | 2 | · | ·
COC(=O)C1=C(C)N(C)C(=O)NC1c1cc2c(cc1[N+](=O)[O-])OCO2 (configuration not stated) | 11 | 2 | -12 | -5 | 91* | -1 | 33 | 25*
O=C(c1ccc([N+](=O)[O-])cc1[N+](=O)[O-])n1cnc2ccccc21 | 52* | 3 | -20 | -5 | 108* | 16 | 44 | 68*
CCOc1ccc(N=Nc2c(=O)[nH]n3c(C)cc(C)nc23)cc1 | -1 | -9 | -2 | -9 | 149* | -1 | 64* | 74*
CCOc1ccc(N2C(=O)c3ccc(C(=O)OCc4c(C)noc4C)cc3C2=O)cc1 | -7 | 2 | -5 | -18 | 6 | 11 | · | ·
c1ccc2nc3c(nc2c1)[nH]c1ccccc13 | -10 | -1 | 4 | -3 | 82* | 4 | 72* | -1
COc1ccc(C(=O)NCCNc2nc3c(C)cccc3cc2C#N)cc1OC | 0 | -9 | -6 | 18 | 90* | 10 | 87* | 8
Cc1cc(C)c(C)c(S(=O)(=O)N2CCCN(C)CC2)c1C | -10 | -9 | -3 | -11 | 9 | 3 | · | ·
N#CC1C(=O)NC(=O)C(C#N)C12CCCC2 (configuration not stated) | -16 | · | · | · | · | 2 | · | ·
O=[N+]([O-])c1cccc(-c2ccc3nnc(SCc4ccccn4)n3n2)c1 | -7 | -6 | -11 | -18 | 77* | 3 | 45 | 36*
Cn1nc(-c2ccccn2)nc2c(=O)n(C)c(=O)nc1-2 | -14 | -29 | -13 | -1 | + | 7 | 91* | 98*
Nc1nc(SCC(=O)Nc2cccc(S(=O)(=O)N3CCCCCC3)c2)n[nH]1 | 0 | -2 | -1 | -12 | 89* | -1 | 15 | 4

Screens: PubChem, The Scripps Research Institute Molecular Screening Center
